From ChEMBL document CHEMBL1140421, “Kynurenamines as neural nitric oxide synthase inhibitors” (J Med Chem, 2005)

Columns and labels:
[1] = target: Nitric oxide synthase 1 (Rattus norvegicus) (UniProt P29476); test: Percentage inhibition of rat striatal neural nitric oxide synthase (nNOS) activity at 1 mM by quantifying L-[3H]citrulline production
Summary of the method: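 Striatal homogenate was made in pH 7.6 Tris buffer with DTT and protease inhibitors, then spun 1000g for 5 min. Supernatant was incubated with 25 mM Tris, 1 mM DTT, 30 μM H4-biopterin, 10 μM FAD, 0.1 mM CaCl2, 10 μM L-arginine plus 50 nM L-[3H]-arginine, 0.75 mM NADPH and compound at 1 mM final in DMSO, 37 °C, 30 min. L-[3H]-citrulline separated on Dowex-50W and counted. NADPH-free blank subtracted. Three experiments in triplicate.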

[2] = target: Kynurenine 3-monooxygenase (Rattus norvegicus) (UniProt O88867); test: Percent activity of rat striatal kynurenine 3-hydroxylase (KYN3OH) activity at 1 mM by quantifying 3-hydroxykynurenine production
Kynurenine 3-monooxygenase (Rattus norvegicus), sequence (O88867 whole entry, looked up): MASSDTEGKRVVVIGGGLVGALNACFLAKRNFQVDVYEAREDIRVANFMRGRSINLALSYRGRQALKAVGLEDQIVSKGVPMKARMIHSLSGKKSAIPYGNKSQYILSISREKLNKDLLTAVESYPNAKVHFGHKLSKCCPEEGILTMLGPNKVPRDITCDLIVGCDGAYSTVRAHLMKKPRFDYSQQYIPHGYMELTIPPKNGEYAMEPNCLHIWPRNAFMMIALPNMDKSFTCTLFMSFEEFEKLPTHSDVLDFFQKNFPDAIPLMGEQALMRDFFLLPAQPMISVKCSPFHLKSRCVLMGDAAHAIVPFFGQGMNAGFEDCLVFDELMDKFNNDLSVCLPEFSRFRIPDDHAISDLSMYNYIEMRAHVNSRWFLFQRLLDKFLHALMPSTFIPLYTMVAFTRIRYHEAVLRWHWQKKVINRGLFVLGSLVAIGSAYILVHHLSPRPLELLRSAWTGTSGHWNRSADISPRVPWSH

Nitric oxide synthase 1 (Rattus norvegicus), sequence (P29476 whole entry): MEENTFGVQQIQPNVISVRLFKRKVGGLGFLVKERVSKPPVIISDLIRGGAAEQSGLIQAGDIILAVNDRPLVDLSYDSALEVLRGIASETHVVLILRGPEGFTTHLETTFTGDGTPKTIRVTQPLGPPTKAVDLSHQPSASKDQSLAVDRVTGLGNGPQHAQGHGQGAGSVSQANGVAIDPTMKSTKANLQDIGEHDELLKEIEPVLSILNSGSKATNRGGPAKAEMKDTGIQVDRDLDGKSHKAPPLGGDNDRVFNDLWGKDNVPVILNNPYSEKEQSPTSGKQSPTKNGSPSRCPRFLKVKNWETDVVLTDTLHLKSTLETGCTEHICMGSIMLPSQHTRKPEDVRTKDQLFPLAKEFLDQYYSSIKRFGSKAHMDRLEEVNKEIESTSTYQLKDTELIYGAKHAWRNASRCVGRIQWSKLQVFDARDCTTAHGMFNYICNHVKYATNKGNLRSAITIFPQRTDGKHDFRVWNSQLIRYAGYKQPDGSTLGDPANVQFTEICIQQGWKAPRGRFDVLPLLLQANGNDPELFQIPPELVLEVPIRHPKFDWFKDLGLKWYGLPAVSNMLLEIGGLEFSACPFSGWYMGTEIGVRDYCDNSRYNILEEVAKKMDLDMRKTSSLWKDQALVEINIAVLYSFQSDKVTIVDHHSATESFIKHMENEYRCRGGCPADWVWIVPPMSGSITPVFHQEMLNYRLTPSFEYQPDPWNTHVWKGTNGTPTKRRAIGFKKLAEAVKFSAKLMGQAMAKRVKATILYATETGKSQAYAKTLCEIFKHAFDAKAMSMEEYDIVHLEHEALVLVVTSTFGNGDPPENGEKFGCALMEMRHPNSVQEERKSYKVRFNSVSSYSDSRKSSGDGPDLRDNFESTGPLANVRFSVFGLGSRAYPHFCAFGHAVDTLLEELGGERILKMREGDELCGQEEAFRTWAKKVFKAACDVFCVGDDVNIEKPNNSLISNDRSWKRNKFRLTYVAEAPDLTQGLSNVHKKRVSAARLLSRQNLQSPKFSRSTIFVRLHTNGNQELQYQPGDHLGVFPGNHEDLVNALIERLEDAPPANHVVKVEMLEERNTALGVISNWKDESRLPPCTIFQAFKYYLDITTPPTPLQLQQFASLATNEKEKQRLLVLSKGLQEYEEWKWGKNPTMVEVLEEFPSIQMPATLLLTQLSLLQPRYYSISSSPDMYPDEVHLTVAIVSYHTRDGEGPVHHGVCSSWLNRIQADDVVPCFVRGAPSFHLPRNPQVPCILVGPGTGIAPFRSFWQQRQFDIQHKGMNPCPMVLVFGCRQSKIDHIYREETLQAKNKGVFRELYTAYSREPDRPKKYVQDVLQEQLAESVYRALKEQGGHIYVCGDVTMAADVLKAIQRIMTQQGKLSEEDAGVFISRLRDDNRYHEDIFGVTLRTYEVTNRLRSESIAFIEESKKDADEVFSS

SMILES	inhibition [1] [%]	% activity [2] [%]
CC(=O)NCCC(=O)c1cc(Cl)ccc1N	31.7	
COc1ccc(N)c(C(=O)CCNC(=O)C2CCC2)c1	33.7	92.2
Nc1ccc(Cl)cc1C(=O)CCNC(=O)c1ccccc1	21.7	
Nc1ccc(Cl)cc1C(=O)CCNC(=O)C1CC1	23.3	
COc1ccc(N)c(C(=O)CCNC(=O)c2ccccc2)c1	46.5	97.2
CCC(=O)NCCC(=O)c1cc(OC)ccc1N	50.9	99.4
COc1ccc(N)c(C(=O)CCNC(C)=O)c1	65.4	102
CCCC(=O)NCCC(=O)c1cc(OC)ccc1N	42.8	
COc1ccc(N)c(C(=O)CCNC(=O)C2CCCC2)c1	45	96.3
COc1ccc(N)c(C(=O)CCNC(=O)C2CCCCC2)c1	48.2	99.6
COc1ccc(N)c(C(=O)CCNC(=O)C2CC2)c1	40.4	99.9
CCCCC(=O)NCCC(=O)c1cc(OC)ccc1N	39.6	97.2
